Converted amounts (≈) assume the structure as drawn.
System: not listed separately
Assay: Cytotoxicity against mock-infected human PBMC
Format: cell-based
Details: not given
Summary of the method: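 Mock-infected PHA-stimulated PBMCs cultured with serial compound dilutions. Viability determined by trypan blue exclusion. CC50 = concentration reducing viability by 50%; mean ± SD of at least two separate experiments.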

| Structure (SMILES) | CC50 |
| --- | --- |
| Cn1cc(C(=O)O)c(=O)c2cc(O)c(N3CCN(c4ccc5ccccc5n4)CC3)cc21 | 1.91 µg/mL (≈ 4.44 µM) |
| Cn1cc(C(=O)O)c(=O)c2cc(O)c(N3CCN(c4cccc(C(F)(F)F)c4)CC3)cc21 | 1.61 µg/mL (≈ 3.6 µM) |
| COc1cc2c(=O)c(C(=O)O)cn(C)c2cc1N1CCN(c2ccccn2)CC1 | 8.46 µg/mL (≈ 21.4 µM) |
| Cn1cc(C(=O)O)c(=O)c2cc(O)c(N3CCN(c4ccccn4)CC3)cc21 | ≥ 17.2 µg/mL |

System: not listed separately
Assay: Cytotoxicity against mock-infected human MT4 cells by MTT assay
Format: cell-based
Details: not given
Summary of the method: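 Mock-infected MT-4 cells (6 × 10⁵ cells/mL) exposed to serial 5-fold compound dilutions in parallel with infected cultures. After 5 days, viability measured by MTT formazan absorbance (540 and 690 nm; median OD of three wells). CC50 = concentration reducing OD540 of mock-infected control by 50%; mean ± SD of three separate experiments.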

| Structure (SMILES) | CC50 |
| --- | --- |
| Cn1cc(C(=O)O)c(=O)c2cc(O)c(N3CCN(c4ccc5ccccc5n4)CC3)cc21 | 0.47 µg/mL (≈ 1.09 µM) |
| Cn1cc(C(=O)O)c(=O)c2cc(O)c(N3CCN(c4cccc(C(F)(F)F)c4)CC3)cc21 | 1.13 µg/mL (≈ 2.53 µM) |
| Cn1cc(C(=O)O)c(=O)c2cc(O)c(N3CCN(c4nc5ccccc5s4)CC3)cc21 | 0.02 µg/mL (≈ 0.0458 µM) |
| Cn1cc(C(=O)O)c(=O)c2cc(O)c(N3CCN(c4cnccn4)CC3)cc21 | > 125 µg/mL |
| Cn1cc(C(=O)O)c(=O)c2cc(C(F)(F)F)c(N3CCN(c4nc5ccccc5s4)CC3)cc21 | 0.54 µg/mL (≈ 1.11 µM) |
| Cn1cc(C(=O)O)c(=O)c2cc(C(F)(F)F)c(N3CCN(c4ccccn4)CC3)cc21 | 13.9 µg/mL (≈ 32.2 µM) |
| Cn1cc(C(=O)O)c(=O)c2cc(C(F)(F)F)c(N3CCN(c4cccc(C(F)(F)F)c4)CC3)cc21 | 1.65 µg/mL (≈ 3.3 µM) |
| COc1cc2c(=O)c(C(=O)O)cn(C)c2cc1N1CCN(c2ccccn2)CC1 | 2.55 µg/mL (≈ 6.47 µM) |
| COc1cc2c(=O)c(C(=O)O)cn(C)c2cc1N1CCN(c2nc3ccccc3s2)CC1 | 0.05 µg/mL (≈ 0.111 µM) |
| Cn1cc(C(=O)O)c(=O)c2cc(O)c(N3CCN(c4ccccn4)CC3)cc21 | > 125 µg/mL |
| Cc1ccnc2c1NC(=O)c1cccnc1N2C1CC1 [NEVIRAPINE] | > 4 µg/mL |
| Cc1cn([C@H]2C[C@H](N=[N+]=[N-])[C@@H](CO)O2)c(=O)[nH]c1=O [ZIDOVUDINE] | 2.01 µg/mL (≈ 7.52 µM) |

System: not listed separately
Assay: Selectivity index, ratio of CC50 for human MT4 cells to EC50 for HIV ROD
Format: toxicity, cell-based
Details: read-out: Ratio CC50/EC50

| Structure (SMILES) | selectivity ratio |
| --- | --- |
| Cn1cc(C(=O)O)c(=O)c2cc(N)c(N3CCN(c4ccccn4)CC3)cc21 | 10 |
| Cn1cc(C(=O)O)c(=O)c2cc(O)c(N3CCN(c4ccc5ccccc5n4)CC3)cc21 | 14 |
| Cn1cc(C(=O)O)c(=O)c2cc(O)c(N3CCN(c4nc5ccccc5s4)CC3)cc21 | < 1 |
| Cn1cc(C(=O)O)c(=O)c2cc(O)c(N3CCN(c4cnccn4)CC3)cc21 | < 1 |
| Cn1cc(C(=O)O)c(=O)c2cc(C(F)(F)F)c(N3CCN(c4nc5ccccc5s4)CC3)cc21 | < 1 |
| Cn1cc(C(=O)O)c(=O)c2cc(C(F)(F)F)c(N3CCN(c4ccccn4)CC3)cc21 | < 1 |
| Cn1cc(C(=O)O)c(=O)c2cc(C(F)(F)F)c(N3CCN(c4cccc(C(F)(F)F)c4)CC3)cc21 | < 1 |
| COc1cc2c(=O)c(C(=O)O)cn(C)c2cc1N1CCN(c2ccccn2)CC1 | 6.5 |
| COc1cc2c(=O)c(C(=O)O)cn(C)c2cc1N1CCN(c2nc3ccccc3s2)CC1 | < 1 |
| Cn1cc(C(=O)O)c(=O)c2cc(O)c(N3CCN(c4ccccn4)CC3)cc21 | > 96 |
| Cc1cn([C@H]2C[C@H](N=[N+]=[N-])[C@@H](CO)O2)c(=O)[nH]c1=O [ZIDOVUDINE] | 2480 |

System: not listed separately
Assay: Selectivity index, ratio of CC50 for human MT4 cells to EC50 for HIV 3B
Format: toxicity, cell-based
Details: read-out: Ratio CC50/EC50

| Structure (SMILES) | selectivity ratio |
| --- | --- |
| Cn1cc(C(=O)O)c(=O)c2cc(N)c(N3CCN(c4ccccn4)CC3)cc21 | 15 |
| Cn1cc(C(=O)O)c(=O)c2cc(O)c(N3CCN(c4ccc5ccccc5n4)CC3)cc21 | 6 |
| Cn1cc(C(=O)O)c(=O)c2cc(O)c(N3CCN(c4nc5ccccc5s4)CC3)cc21 | < 1 |
| Cn1cc(C(=O)O)c(=O)c2cc(O)c(N3CCN(c4cnccn4)CC3)cc21 | < 1 |
| Cn1cc(C(=O)O)c(=O)c2cc(C(F)(F)F)c(N3CCN(c4nc5ccccc5s4)CC3)cc21 | < 1 |
| Cn1cc(C(=O)O)c(=O)c2cc(C(F)(F)F)c(N3CCN(c4ccccn4)CC3)cc21 | < 1 |
| Cn1cc(C(=O)O)c(=O)c2cc(C(F)(F)F)c(N3CCN(c4cccc(C(F)(F)F)c4)CC3)cc21 | < 1 |
| COc1cc2c(=O)c(C(=O)O)cn(C)c2cc1N1CCN(c2ccccn2)CC1 | 5 |
| COc1cc2c(=O)c(C(=O)O)cn(C)c2cc1N1CCN(c2nc3ccccc3s2)CC1 | < 1 |
| Cn1cc(C(=O)O)c(=O)c2cc(O)c(N3CCN(c4ccccn4)CC3)cc21 | > 68 |
| Cc1ccnc2c1NC(=O)c1cccnc1N2C1CC1 [NEVIRAPINE] | > 176 |
| Cc1cn([C@H]2C[C@H](N=[N+]=[N-])[C@@H](CO)O2)c(=O)[nH]c1=O [ZIDOVUDINE] | 1340 |

System: Human immunodeficiency virus
Assay: Antiviral activity against HIV 3B in PHA-stimulated human PBMC assessed as inhibition of p24 antigen production by ELISA
Format: functional, organism-based
Details: Human immunodeficiency virus 1, 3B
Summary of the method: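 PBMCs from healthy donors isolated by density centrifugation, PHA-stimulated 3 days, washed, plated at 2 × 10⁵ per 200 µL with serial compound dilutions and infected with HIV at 1000 CCID50 per mL. On day 4, supernatant partly replaced with fresh compound-containing medium. At day 7, p24 in supernatant measured by ELISA. EC50 = 50% inhibition of p24; mean ± SD, at least two experiments.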

| Structure (SMILES) | EC50 |
| --- | --- |
| Cn1cc(C(=O)O)c(=O)c2cc(O)c(N3CCN(c4ccc5ccccc5n4)CC3)cc21 | 0.26 µg/mL (≈ 0.604 µM) |
| Cn1cc(C(=O)O)c(=O)c2cc(O)c(N3CCN(c4cccc(C(F)(F)F)c4)CC3)cc21 | 0.4 µg/mL (≈ 0.894 µM) |
| COc1cc2c(=O)c(C(=O)O)cn(C)c2cc1N1CCN(c2ccccn2)CC1 | 1.78 µg/mL (≈ 4.51 µM) |
| Cn1cc(C(=O)O)c(=O)c2cc(O)c(N3CCN(c4ccccn4)CC3)cc21 | 0.39 µg/mL (≈ 1.03 µM) |

System: not listed separately
Assay: Selectivity index, ratio of IC50 for human PBMC to IC50 for HIV 3B
Details: not given

| Structure (SMILES) | Ratio CC50/EC50 |
| --- | --- |
| Cn1cc(C(=O)O)c(=O)c2cc(O)c(N3CCN(c4ccc5ccccc5n4)CC3)cc21 | 7 |
| Cn1cc(C(=O)O)c(=O)c2cc(O)c(N3CCN(c4cccc(C(F)(F)F)c4)CC3)cc21 | 4 |
| COc1cc2c(=O)c(C(=O)O)cn(C)c2cc1N1CCN(c2ccccn2)CC1 | 5 |
| Cn1cc(C(=O)O)c(=O)c2cc(O)c(N3CCN(c4ccccn4)CC3)cc21 | >=44 |

System: Human immunodeficiency virus
Assay: Antiviral activity against HIV ROD in human MT4 cells assessed as inhibition of virus-induced cytopathogenicity by MTT assay
Format: functional, organism-based
Details: Human immunodeficiency virus 2, ROD
Summary of the method: (§1)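 MT-4 cells resuspended at 6 × 10⁵ cells/mL, infected with HIV-1 IIIB or HIV-2 ROD at 100–300 CCID50, serial 5-fold compound dilutions. After 5 days, viability read by MTT reduction at 540 and 690 nm, median OD of three wells. EC50 = concentration giving 50% protection from viral cytopathic effect; mean ± SD of three separate experiments.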

| Structure (SMILES) | EC50 |
| --- | --- |
| Cn1cc(C(=O)O)c(=O)c2cc(N)c(N3CCN(c4ccccn4)CC3)cc21 | 0.097 µg/mL (≈ 0.256 µM) |
| Cn1cc(C(=O)O)c(=O)c2cc(O)c(N3CCN(c4ccc5ccccc5n4)CC3)cc21 | 0.033 µg/mL (≈ 0.0767 µM) |
| Cn1cc(C(=O)O)c(=O)c2cc(O)c(N3CCN(c4cccc(C(F)(F)F)c4)CC3)cc21 | ≥ 0.133 µg/mL |
| Cn1cc(C(=O)O)c(=O)c2cc(O)c(N3CCN(c4nc5ccccc5s4)CC3)cc21 | > 0.02 µg/mL |
| Cn1cc(C(=O)O)c(=O)c2cc(O)c(N3CCN(c4cnccn4)CC3)cc21 | > 125 µg/mL |
| Cn1cc(C(=O)O)c(=O)c2cc(C(F)(F)F)c(N3CCN(c4nc5ccccc5s4)CC3)cc21 | > 0.54 µg/mL |
| Cn1cc(C(=O)O)c(=O)c2cc(C(F)(F)F)c(N3CCN(c4ccccn4)CC3)cc21 | > 13.9 µg/mL |
| Cn1cc(C(=O)O)c(=O)c2cc(C(F)(F)F)c(N3CCN(c4cccc(C(F)(F)F)c4)CC3)cc21 | > 1.65 µg/mL |
| COc1cc2c(=O)c(C(=O)O)cn(C)c2cc1N1CCN(c2ccccn2)CC1 | 0.4 µg/mL (≈ 1.01 µM) |
| COc1cc2c(=O)c(C(=O)O)cn(C)c2cc1N1CCN(c2nc3ccccc3s2)CC1 | > 0.05 µg/mL |
| Cn1cc(C(=O)O)c(=O)c2cc(O)c(N3CCN(c4ccccn4)CC3)cc21 | 1.31 µg/mL (≈ 3.44 µM) |
| Cc1ccnc2c1NC(=O)c1cccnc1N2C1CC1 [NEVIRAPINE] | > 4 µg/mL |
| Cc1cn([C@H]2C[C@H](N=[N+]=[N-])[C@@H](CO)O2)c(=O)[nH]c1=O [ZIDOVUDINE] | 0.0008 µg/mL (≈ 0.00299 µM) |

System: Human immunodeficiency virus
Assay: Antiviral activity against HIV 3B in human MT4 cells assessed as inhibition of virus-induced cytopathogenicity by MTT assay
Format: functional, organism-based
Details: Human immunodeficiency virus 1, 3B
Summary of the method: as §1

| Structure (SMILES) | EC50 |
| --- | --- |
| Cn1cc(C(=O)O)c(=O)c2cc(N)c(N3CCN(c4ccccn4)CC3)cc21 | 0.058 µg/mL (≈ 0.153 µM) |
| Cn1cc(C(=O)O)c(=O)c2cc(O)c(N3CCN(c4ccc5ccccc5n4)CC3)cc21 | 0.08 µg/mL (≈ 0.186 µM) |
| Cn1cc(C(=O)O)c(=O)c2cc(O)c(N3CCN(c4cccc(C(F)(F)F)c4)CC3)cc21 | ≥ 1.13 µg/mL |
| Cn1cc(C(=O)O)c(=O)c2cc(O)c(N3CCN(c4nc5ccccc5s4)CC3)cc21 | > 0.02 µg/mL |
| Cn1cc(C(=O)O)c(=O)c2cc(O)c(N3CCN(c4cnccn4)CC3)cc21 | > 125 µg/mL |
| Cn1cc(C(=O)O)c(=O)c2cc(C(F)(F)F)c(N3CCN(c4nc5ccccc5s4)CC3)cc21 | > 0.54 µg/mL |
| Cn1cc(C(=O)O)c(=O)c2cc(C(F)(F)F)c(N3CCN(c4ccccn4)CC3)cc21 | > 13.9 µg/mL |
| Cn1cc(C(=O)O)c(=O)c2cc(C(F)(F)F)c(N3CCN(c4cccc(C(F)(F)F)c4)CC3)cc21 | > 1.65 µg/mL |
| COc1cc2c(=O)c(C(=O)O)cn(C)c2cc1N1CCN(c2ccccn2)CC1 | 0.47 µg/mL (≈ 1.19 µM) |
| COc1cc2c(=O)c(C(=O)O)cn(C)c2cc1N1CCN(c2nc3ccccc3s2)CC1 | > 0.05 µg/mL |
| Cn1cc(C(=O)O)c(=O)c2cc(O)c(N3CCN(c4ccccn4)CC3)cc21 | 1.85 µg/mL (≈ 4.86 µM) |
| Cc1ccnc2c1NC(=O)c1cccnc1N2C1CC1 [NEVIRAPINE] | 0.023 µg/mL (≈ 0.0864 µM) |
| Cc1cn([C@H]2C[C@H](N=[N+]=[N-])[C@@H](CO)O2)c(=O)[nH]c1=O [ZIDOVUDINE] | 0.0015 µg/mL (≈ 0.00561 µM) |

Reference: ChEMBL document CHEMBL1140865, “Studies on anti-HIV quinolones: new insights on the C-6 position” (Bioorg Med Chem, 2009)
